Values after ≈ are worked out from the molar mass of the structure shown. Active and inactive are the calls of the source. No cut-off for these calls is given here. Where a SMILES comes first, the peptide text is derived from it. Bridges are numbered along the chain shown (N, C = ends). [ ]: non-standard residue; d: D form. The star is where a group is joined. Octatrienoyl(2E,4E,6E) = C/C=C/C=C/C=C/C(=O)*; Hexadienoyl(2E,4E) = C/C=C/C=C/C(=O)*; Pro(4R-Me) = C[C@H]1CN[C@H](C(=O)O)C1; NMeA = CN[C@@H](C)C(=O)O; X1 = CCC/C=C/C=C/C(=O)*
Experiments:
Neisseria meningitidis = assay: Antibacterial activity against Neisseria meningitidis H44/76 incubated for 16 to 18 hrs by broth microdilution method; assay type: functional
How it was run: (§1)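 Colonies pre-grown 16−18 h at 37 °C in moist 5% CO₂ (Staph. aureus on LB agar; the others on GC agar with 1% IsoVitaleX), then diluted in BHI + 1% IsoVitaleX. Inoculum set by OD (600 nm Staph. aureus and S. pneumoniae; 550 nm N. meningitidis) to give ∼5 × 10⁵ cfu/mL per well. Twofold dilutions run 128–0.0625 μg/mL final. DMSO-only and medium blanks were included, with three independent plates, incubated 16−18 h at 37 °C in 5% CO₂.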

[1] = target: ATP-dependent Clp protease proteolytic subunit (Escherichia coli (strain K12)) (UniProt P0A6G7); assay: Activation of Escherichia coli ClpP assessed as degradation of casein-FITC substrate at 5 uM fluorescence-based biochemical assay
Sequence of ATP-dependent Clp protease proteolytic subunit (Escherichia coli (strain K12)) (P0A6G7 whole entry): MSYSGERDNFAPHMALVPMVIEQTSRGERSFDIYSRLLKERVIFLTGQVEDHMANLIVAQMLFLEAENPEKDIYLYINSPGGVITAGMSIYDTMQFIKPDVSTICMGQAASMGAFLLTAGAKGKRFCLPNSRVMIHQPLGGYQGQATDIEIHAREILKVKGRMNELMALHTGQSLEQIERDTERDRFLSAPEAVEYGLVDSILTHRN

Staphylococcus aureus = assay: Antibacterial activity against Staphylococcus aureus ATCC 29213 incubated for 16 to 18 hrs by broth microdilution method; assay type: functional; how it was run: as §1
Streptococcus pneumoniae = assay: Antibacterial activity against Streptococcus pneumoniae ATCC 49619 incubated for 16 to 18 hrs by broth microdilution method; assay type: functional; how it was run: as §1
[2] = target: ATP-dependent Clp protease proteolytic subunit (Escherichia coli (strain K12), UniProt P0A6G7); assay: Activation of Escherichia coli ClpP by ITC method
Sequence of ATP-dependent Clp protease proteolytic subunit (P0A6G7 whole entry): as above

MIC (Neisseria meningitidis) | Activity [1] | MIC (Staphylococcus aureus) | MIC (Streptococcus pneumoniae) | Kd [2] | Structure (SMILES)
0.5 µg/mL (≈ 0.709 µM) | Active | 16 µg/mL (≈ 22.7 µM) | 0.5 µg/mL (≈ 0.709 µM) | 700 nM | C/C=C/C=C/C=C/C(=O)N[C@@H](Cc1ccccc1)C(=O)N[C@H]1COC(=O)[C@@H]2CCCN2C(=O)[C@H](C)NC(=O)[C@H](C)N(C)C(=O)[C@@H]2CCCN2C1=O ({Octatrienoyl(2E,4E,6E)}-FSP[NMeA]AP; ester 2-C)
2 µg/mL (≈ 2.89 µM) | inactive | 4 µg/mL (≈ 5.77 µM) | 0.125 µg/mL (≈ 0.18 µM) |  | C/C=C/C=C/C(=O)N[C@@H](Cc1ccccc1)C(=O)N[C@H]1COC(=O)[C@@H]2C[C@@H](C)CN2C(=O)[C@H](C)NC(=O)[C@H](C)N(C)C(=O)[C@@H]2CCCN2C1=O ({Hexadienoyl(2E,4E)}-FSP[NMeA]A[Pro(4R-Me)]; ester 2-C)
4 µg/mL (≈ 5.89 µM) | inactive | 16 µg/mL (≈ 23.6 µM) | 0.25 µg/mL (≈ 0.368 µM) |  | C/C=C/C=C/C(=O)N[C@@H](Cc1ccccc1)C(=O)N[C@H]1COC(=O)[C@@H]2CCCN2C(=O)[C@H](C)NC(=O)[C@H](C)N(C)C(=O)[C@@H]2CCCN2C1=O ({Hexadienoyl(2E,4E)}-FSP[NMeA]AP; ester 2-C)
0.125 µg/mL (≈ 0.174 µM) | Active | 4 µg/mL (≈ 5.56 µM) | < 0.0625 µg/mL | 300 nM | C/C=C/C=C/C=C/C(=O)N[C@@H](Cc1ccccc1)C(=O)N[C@H]1COC(=O)[C@@H]2C[C@@H](C)CN2C(=O)[C@H](C)NC(=O)[C@H](C)N(C)C(=O)[C@@H]2CCCN2C1=O ({Octatrienoyl(2E,4E,6E)}-FSP[NMeA]A[Pro(4R-Me)]; ester 2-C)

Further lines, the compound ahead of its results:

Structure (SMILES) | MIC (Neisseria meningitidis) | Activity [1] | MIC (Staphylococcus aureus) | MIC (Streptococcus pneumoniae) | Kd [2]
NC[C@@H]1O[C@@H](O[C@H]2[C@H](O)[C@@H](O[C@H]3O[C@H](CO)[C@@H](O)[C@H](N)[C@H]3O)[C@H](N)C[C@@H]2N)[C@@H](O)[C@H](O)[C@H]1O [KANAMYCIN A] | 64 µg/mL (≈ 132 µM) |  |  |  | 
CCC/C=C/C=C/C(=O)N[C@@H](Cc1ccccc1)C(=O)N[C@H]1COC(=O)[C@@H]2C[C@@H](C)CN2C(=O)[C@H](C)NC(=O)[C@H](C)N(C)C(=O)[C@@H]2CCCN2C1=O (X1-FSP[NMeA]A[Pro(4R-Me)]; ester 2-C) | < 0.0625 µg/mL | Active | 0.5 µg/mL (≈ 0.694 µM) | < 0.0625 µg/mL | 
C[C@@H]1C[C@H]2C(=O)OC[C@H](NC(=O)[C@H](Cc3ccccc3)NC(=O)/C=C/C=C/CO)C(=O)N3CCC[C@H]3C(=O)N(C)[C@@H](C)C(=O)N[C@@H](C)C(=O)N2C1 (stereo in doubt) | 64 µg/mL (≈ 90.3 µM) | inactive | 128 µg/mL (≈ 181 µM) | 0.25 µg/mL (≈ 0.353 µM) | 
CN[C@H](CC(C)C)C(=O)N[C@H]1C(=O)N[C@@H](CC(N)=O)C(=O)N[C@H]2C(=O)N[C@H]3C(=O)N[C@H](C(=O)N[C@H](C(=O)O)c4cc(O)cc(O)c4-c4cc3ccc4O)[C@H](O)c3ccc(c(Cl)c3)Oc3cc2cc(c3O[C@@H]2O[C@H](CO)[C@@H](O)[C@H](O)[C@H]2O[C@H]2C[C@](C)(N)[C@H](O)[C@H](C)O2)Oc2ccc(cc2Cl)[C@H]1O [VANCOMYCIN] |  |  |  | 2 µg/mL (≈ 1.38 µM) | 
